From PubChem BioAssay
Rows were chosen to be rich in hits. Some 6.3% of all compounds tested hit in one or more screens of this group.
PostGolgi ctrl: growth of the yeast control strain, post-Golgi counter-screen | inhibition, % at 10 µM | efflux-deficient yeast background strain, growth absorbance A615, 16 h | AID 738 | hit rate 5% among 98,000
Ecoli WT expand: blocks growth of wild type E. coli BW25113 | OD600 absorbance | growth inhibition, % at 100 µM | hit rate 0.15% among 98,000 | AID 710;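 active = growth inhibition above about 50% at one test dose, limit read from the data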;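 note: growth measured after 20 h incubation at 37 °C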
tolC growth inh: E. coli tolC mutant growth inhibition | E. coli BW25113 tolC mutant growth, OD615 | growth inhibition, % at 10 µM (by protocol) | hit rate 2.2% among 65,000;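 active = growth inhibition at or above a cutoff equal to the mean over every tested compound plus 3 SD, cut at about 60% in these data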;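 note: growth measured after 20 h incubation at 37 °C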
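Assay system: tolC-deleted E. coli BW25113. Medium: kanamycin-containing LB broth (50 µg/mL). Dosing: 10 µM final, single dose. Timing: bacterial growth with compound for 20 h at 37 °C. Detection: A615 absorbance measurement. Read-out basis: growth inhibition in percent.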
PostGolgi yeast: growth inhibition of a yeast mutant, post-Golgi transport screen. post-Golgi transport phenotypic cell assay. AID 739. inhibition, % at 10 µM. hit rate 0.9% among 98,000;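 note: yeast cells grown in 1536-well plates; yeast grown about 18 h at 30C before absorbance read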
Each line names hits and unclear results; the compound was inactive in the other large screens. Cut-off read from the data, not from the text of the source, unless noted: active = inhibition above about 30%; inactive = the rest.

COc1ccc(Cl)cc1NC(=O)Nc1cccc([N+](=O)[O-])c1C	PostGolgi ctrl 42 (no result: tolC growth inh)
CCOC(=O)c1cc(C(=O)c2cccs2)n2ccc(C(C)=O)cc12	PostGolgi ctrl 82.5 (no result: tolC growth inh)
COc1ccc(N/N=C(\C=N\O)C(=O)c2ccc(OC)cc2)cc1	PostGolgi ctrl 35 (no result: tolC growth inh)
COc1cccc(C2CC(c3cccc(C)c3)n3ncnc3N2)c1 (stereo unspecified)	none
COc1cccc(C2/C(=C(/O)c3ccc(C)cc3)C(=O)C(=O)N2Cc2ccco2)c1 (stereo unspecified)	tolC growth inh 77 (no result: PostGolgi ctrl, Ecoli WT expand, PostGolgi yeast)
CC1=CC(C)C2(CO)COC(c3ccccc3O)C1C2C (stereo unspecified)	none (no result: tolC growth inh)
COc1ccc(NS(=O)(=O)c2cccc(C(=O)OCC(=O)Nc3cc(C)on3)c2)cc1	PostGolgi ctrl 42 (no result: tolC growth inh)
Cc1cc(N2CCN(c3ccccc3)CC2)nc(-n2nc(C)cc2C)n1	tolC growth inh 71
CCOC(=O)c1cnc2ccc(C)cc2c1Sc1ccccc1C(=O)OC	none (no result: tolC growth inh)
CN(C)c1nc(N)nc(N(c2ccccc2)c2ccccc2)n1	none
Cc1cc(NC(=O)c2ccccc2)sc1C	Ecoli WT expand 54, tolC growth inh 98
CCOc1c2ccc(C(=O)N[C@H](C)C3CCCCC3)cc2nn1CC	none (no result: tolC growth inh)
COc1ccccc1N1CCN(C(=O)c2cc(-c3ccc(Cl)cc3)on2)CC1	PostGolgi ctrl 40
COc1ccc(S(=O)(=O)N2CCCC(C(=O)N3CCCCCC3)C2)cc1 (stereo unspecified)	PostGolgi ctrl 66
FC(F)(F)c1ccc(N2CCOCC2)c(Nc2nc3ccccc3n3cnnc23)c1	PostGolgi ctrl 52
O=S(=O)(NC1CCCCC1)c1ccc(Br)cc1	PostGolgi ctrl 32.0
CC1CCCCN1C(=O)Cn1cc(/C=C2/C(=O)Nc3ccccc32)c2ccccc21 (stereo unspecified)	PostGolgi ctrl 77, PostGolgi yeast 61 (no result: tolC growth inh)
Cc1onc(-c2ccccc2)c1C(=O)Nc1nnc(N(C)Cc2ccccc2)s1	tolC growth inh 61
O=S(=O)(Cc1ccccc1)/C1=C(\N2CCOCC2)CCCCCC1	PostGolgi ctrl 40
CC1(C)NC(C)(C)C(O)(C(N)=O)C1=O (stereo unspecified)	none
CSCC[C@H](NC(=O)C1CCN(S(=O)(=O)c2ccc(C)cc2)CC1)C(=O)NCC1CCCO1 (stereo partly specified)	none
O=C(COC(=O)Cc1ccc(S(=O)(=O)N2CCOCC2)s1)NCc1ccc(Cl)cc1	none (no result: tolC growth inh)
CCCc1cc(=O)[nH]c(SCC(=O)NC(=O)OCC)n1	none
COC(=O)c1ccc(N2CCN(CC(=O)c3ccc(-c4ccccc4)cc3)CC2)c([N+](=O)[O-])c1	none (no result: tolC growth inh)
COc1ccccc1CNC(=O)c1csc(Cc2ccc(Cl)cc2)n1	PostGolgi ctrl 56 (no result: tolC growth inh)
CCn1cc(C(=O)NCCCN(C)C)c(=O)c2cc(F)c(N3CCN(C)CC3)cc21	Ecoli WT expand 100
COc1ccc(OC)c(NC(=O)c2ccccc2SC)c1	none (no result: tolC growth inh)
C=CCSc1nc(C)c2cc(C)cc(C)c2n1	none (no result: tolC growth inh)
CCCCC(CC)CN1C(=O)/C(=C/c2ccncc2)SC1=S (stereo unspecified)	PostGolgi ctrl 32 (no result: tolC growth inh)
CCNc1cc(=O)n(C)c(=O)n1C	none
Cc1cc2c(s1)CCCCC(=O)N2	none
COc1ccccc1-c1cc(C(=O)N2CCN(c3ccccc3OC)CC2)no1	PostGolgi ctrl 38, tolC growth inh 64
CC(=O)C1=C(O)C(=O)N(Cc2ccccc2)C1c1ccco1 (stereo unspecified)	none
COc1cccc(NS(=O)(=O)c2ccc3[nH]cc(C(=O)NCCC(C)C)c(=O)c3c2)c1	PostGolgi ctrl 40.8
Cc1cc(Br)ccc1NC(=O)CNC(=O)CN(C)Cc1nc2ccccc2c(=O)[nH]1	none
O=C(NCc1cccs1)C1CCCN(c2nc3ccccc3o2)C1 (stereo unspecified)	PostGolgi ctrl 42
Cc1ccc(OCC(=O)Nc2ccccc2-c2ccccc2)cc1	PostGolgi ctrl 46 (no result: tolC growth inh)
CCN(c1ccccc1)S(=O)(=O)c1ccc(C(=O)Nc2nnc(COC)o2)cc1	tolC growth inh 95.3
COc1ccc(/C=C(/C(=O)Nc2ccccc2C(=O)NC(C)C)c2ccccc2)cc1	none (no result: tolC growth inh)
CC1(C)Cc2c(sc3c2c(=N)n(Cc2ccco2)c(=O)n3Cc2ccccc2)CO1	none
Nc1c(C(=O)NC2CC2)c2nc3ccccc3nc2n1-c1ccc2c(c1)OCO2	none
COCCCNc1ccnc2c(Cl)cccc12	PostGolgi yeast 30.8
CCOC(=O)C1CCCN(c2c(NCCCN(CC)c3ccccc3)c(=O)c2=O)C1 (stereo unspecified)	PostGolgi ctrl 35
NS(=O)(=O)c1cccnc1Nc1c(Cl)cccc1Cl	PostGolgi ctrl 32 (no result: tolC growth inh)
CCOC(=O)C1(c2nc(N)cs2)COC(=O)C1 (stereo unspecified)	none
CCCCCn1c(CCCNC(=O)CC)nc2ccccc21	none
COc1cccc(C2=NOC(C(=O)Nc3cccc(C(C)=O)c3)C2)c1OC (stereo unspecified)	none
O=C(Cc1ccccc1[N+](=O)[O-])NCCSCc1c(F)cccc1Cl	none (no result: tolC growth inh)
Cc1onc(-c2ccccc2)c1C(=O)Nc1nnc(COc2ccc(Cl)cc2)s1	tolC growth inh 80
Cc1cc2n(n1)C(c1ccc3c(c1)OCO3)Nc1c(C)cccc1-2 (stereo unspecified)	tolC growth inh 71
CC(C)C(C)(C#N)NC(=O)CSc1nnc(-c2ccccc2)o1 (stereo unspecified)	none (no result: tolC growth inh)
COc1ccc2cc(C)c3nnc(SCC(=O)Nc4nc(-c5ccccc5)cs4)n3c2c1	none (no result: tolC growth inh)
Nc1c(C(=O)OCC2CCCO2)c2nc3ccccc3nc2n1-c1ccc2c(c1)OCCO2 (stereo unspecified)	PostGolgi yeast 43
COc1ccc(C(=O)/C=C(\C)Nc2ccc(NC(C)=O)cc2)cc1	none (no result: tolC growth inh)
COc1ccc(OC)c(-c2cc(C(=O)Nc3c(C)nn(Cc4ccccc4)c3C)no2)c1	PostGolgi ctrl 38
CCn1c(Sc2ccc(N)cc2Cl)nc2ccccc21	PostGolgi ctrl 46
NC(=O)CS(=O)(=O)c1nc2ccccc2n1CC(=O)N1CCCCC1	none
COc1ccc(-c2c(C#N)c(N)nc3c2CCc2ccccc2-3)cc1OC	PostGolgi ctrl 43.8 (no result: tolC growth inh)
Cc1cc2c(cc1C)CSC(c1ccccc1O)SC2	PostGolgi ctrl 31 (no result: tolC growth inh)
O=C(COc1ccc(S(=O)(=O)NC2CCCCC2)cc1Cl)Nc1ccc2c(c1)OCO2	PostGolgi ctrl 43 (no result: tolC growth inh)
N#C/C(=C/c1ccc(N2CCCCC2)o1)c1cccc(F)c1	none (no result: tolC growth inh)
CC(CNC(=O)C1CCCCC1C(=O)O)c1ccccc1 (stereo unspecified)	none (no result: tolC growth inh)
CC1(C)NC(=O)N(CCCSc2ccc(Cl)cc2)C1=O	none
CC(=O)Nc1cccc(NC(=O)c2oc3ccccc3c2C)c1	tolC growth inh 66.6
O=C(c1ccc(NS(=O)(=O)c2cccc3cccnc23)cc1)N1CCOCC1	none (no result: PostGolgi ctrl, Ecoli WT expand, PostGolgi yeast)
O=C(Nc1ccccc1N1CCOCC1)c1ccccc1NS(=O)(=O)c1ccc(F)cc1	PostGolgi ctrl 34 (no result: tolC growth inh)
Cc1[nH]c2ccccc2c1NC(=O)CN1CCN(c2cccc(C(F)(F)F)c2)CC1	tolC growth inh 75
COc1ccc(NC(C)C(=O)Nc2ccc(C(C)(C)C)cc2)cc1Cl (stereo unspecified)	PostGolgi ctrl 34 (no result: tolC growth inh)
